Converted amounts (≈) assume the structure as drawn.
What was measured:
Type in all cases: functional
Klebsiella pneumoniae [1] = experiment: Antibacterial activity against Klebsiella pneumoniae isolate VA367 with blaKPC-3, qnrB19, blaTEM-1, blaSHV-11, blaSHV-12, aac(6')-1b genes by CLSI method
Escherichia coli [2] = experiment: Antibacterial activity against Escherichia coli J53 transconjugated with Klebsiella pneumoniae isolate VA367 containing blaKPC-3, qnrB19, blaTEM-1, blaSHV-11, aac(6')-1b genes by CLSI method
Klebsiella pneumoniae [3] = experiment: Antibacterial activity against Klebsiella pneumoniae isolate VA375 with blaKPC-3, qnrA1, blaTEM-1, blaSHV-11 genes by CLSI method
Escherichia coli [4] = experiment: Antibacterial activity against Escherichia coli J53 transconjugated with Klebsiella pneumoniae isolate VA375 containing qnrA1, blaTEM-1, blaSHV-11genes by CLSI method
Escherichia coli [5] = experiment: Antibacterial activity against Escherichia coli J53 by CLSI method
Escherichia coli [6] = experiment: Antibacterial activity against Escherichia coli J53 transconjugated with Klebsiella pneumoniae isolate VA367 containing blaKPC-3, qnrB19, blaTEM-1, blaSHV-11, aac(6')-1b genes by Etest method
Method in brief: (§1)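 Test strains were E. coli J53 (rifampin-resistant recipient) transconjugants obtained by conjugation with the K. pneumoniae donor isolate. After overnight incubation, the donor–recipient mixture was plated on MacConkey agar containing ceftazidime (10 mg/liter) plus rifampin (100 mg/liter) to select transconjugants. Etest conditions are not described.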

Klebsiella pneumoniae [7] = experiment: Antibacterial activity against Klebsiella pneumoniae isolate VA375 with blaKPC-3, qnrA1, blaTEM-1, blaSHV-11 genes by Etest method
Escherichia coli [8] = experiment: Antibacterial activity against Escherichia coli J53 transconjugated with Klebsiella pneumoniae isolate VA375 containing qnrA1, blaTEM-1, blaSHV-11genes by Etest method; method in brief: as §1
Escherichia coli [9] = experiment: Antibacterial activity against Escherichia coli J53 by Etest method
Klebsiella pneumoniae [10] = experiment: Antibacterial activity against Klebsiella pneumoniae isolate VA367 with blaKPC-3, qnrB19, blaTEM-1, blaSHV-11, blaSHV-12, aac(6')-1b genes by Etest method

Molecule | MIC (Klebsiella pneumoniae [1]) [µg/mL] | MIC (Escherichia coli [2]) [µg/mL] | MIC (Klebsiella pneumoniae [3]) [µg/mL] | MIC (Escherichia coli [4]) [µg/mL] | MIC (Escherichia coli [5]) [µg/mL] | MIC (Escherichia coli [6]) [µg/mL] | MIC (Klebsiella pneumoniae [7]) [µg/mL] | MIC (Escherichia coli [8]) [µg/mL] | MIC (Escherichia coli [9]) [µg/mL] | MIC (Klebsiella pneumoniae [10]) [µg/mL]
CCN1CCN(C(=O)N[C@@H](C(=O)N[C@@H]2C(=O)N3[C@@H]2SC(C)(C)[C@@H]3C(=O)O)c2ccccc2)C(=O)C1=O [PIPERACILLIN] | ≥ 128 | ≥ 128 | ≥ 128 | ≥ 128 | ≤ 4 | – | – | – | – | –
NCC[C@H](O)C(=O)N[C@@H]1C[C@H](N)[C@@H](O[C@H]2O[C@H](CN)[C@@H](O)[C@H](O)[C@H]2O)[C@H](O)[C@H]1O[C@H]1O[C@H](CO)[C@@H](O)[C@H](N)[C@H]1O [AMIKACIN] | ≥ 64 | 16 (≈ 27.3 µM) | ≤ 2 | ≤ 2 | ≤ 2 | – | – | – | – | –
GENTAMICIN | 4 | < 1 | > 16 | 4 | < 1 | – | – | – | – | –
COLISTIN | – | – | – | – | – | 0.38 | 1 | 0.38 | 0.38 | –
C[C@@H](O)[C@H]1C(=O)N2C(C(=O)O)=C(S[C@@H]3CN[C@H](C(=O)Nc4cccc(C(=O)O)c4)C3)[C@H](C)[C@H]12 | – | – | – | – | – | 2 (≈ 4.21 µM) | 8 (≈ 16.8 µM) | 0.125 (≈ 0.263 µM) | 0.023 (≈ 0.0484 µM) | 16 (≈ 33.6 µM)
C[C@H]1COc2c(N3CCN(C)CC3)c(F)cc3c(=O)c(C(=O)O)cn1c23.C[C@H]1COc2c(N3CCN(C)CC3)c(F)cc3c(=O)c(C(=O)O)cn1c23.O [LEVOFLOXACIN] | ≥ 8 | – | – | – | ≤ 0.25 | 0.75 | 0.75 | 1.5 | 0.25 | ≥ 32
CO/N=C(\C(=O)N[C@@H]1C(=O)N2C(C(=O)O)=C(CSc3nc(=O)c(O)nn3C)CS[C@H]12)c1csc(N)n1 [CEFTRIAXONE] | ≥ 64 | 8 (≈ 14.4 µM) | 32 (≈ 57.7 µM) | 8 (≈ 14.4 µM) | ≤ 1 | – | – | – | – | –
CN(C)c1cc(NC(=O)CNC(C)(C)C)c(O)c2c1C[C@H]1C[C@H]3[C@H](N(C)C)C(O)=C(C(N)=O)C(=O)[C@@]3(O)C(O)=C1C2=O [TIGECYCLINE] | – | – | – | – | – | 0.5 (≈ 0.854 µM) | 1.5 (≈ 2.56 µM) | 0.5 (≈ 0.854 µM) | 0.5 (≈ 0.854 µM) | –
NC[C@H]1O[C@H](O[C@H]2[C@H](O)[C@@H](O[C@H]3O[C@H](CO)[C@@H](O)[C@H](N)[C@H]3O)[C@H](N)C[C@@H]2N)[C@H](N)C[C@@H]1O [TOBRAMYCIN] | ≥ 16 | ≥ 16 | ≥ 16 | 4 (≈ 8.56 µM) | ≤ 1 | – | – | – | – | –
CO/N=C(\C(=O)N[C@@H]1C(=O)N2C(C(=O)O)=C(COC(N)=O)CS[C@H]12)c1ccco1 [CEFUROXIME] | ≥ 64 | ≥ 64 | ≥ 64 | ≥ 64 | 16 (≈ 37.7 µM) | – | – | – | – | –
CC(C)(O/N=C(\C(=O)N[C@@H]1C(=O)N2C(C(=O)[O-])=C(C[n+]3ccccc3)CS[C@H]12)c1csc(N)n1)C(=O)O [CEFTAZIDIME] | ≥ 64 | 32 (≈ 58.5 µM) | ≥ 64 | ≥ 64 | ≤ 1 | – | – | – | – | –
O=C1CN(/N=C/c2ccc([N+](=O)[O-])o2)C(=O)N1 [NITROFURANTOIN] | ≥ 512 | ≤ 16 | 64 (≈ 269 µM) | ≤ 16 | ≤ 16 | – | – | – | – | –
C[C@@H](O)[C@H]1C(=O)N2C(C(=O)O)=C(SCCNC=N)C[C@H]12 [IMIPENEM ANHYDROUS] | 2 (≈ 6.68 µM) | 4 (≈ 13.4 µM) | 2 (≈ 6.68 µM) | ≤ 1 | ≤ 1 | 4 (≈ 13.4 µM) | 8 (≈ 26.7 µM) | 0.38 (≈ 1.27 µM) | – | 16 (≈ 53.4 µM)
C[C@@H](O)[C@H]1C(=O)N2C(C(=O)O)=C(S[C@@H]3CN[C@H](C(=O)N(C)C)C3)[C@H](C)[C@H]12 [MEROPENEM] | 2 (≈ 5.22 µM) | 1 (≈ 2.61 µM) | 1 (≈ 2.61 µM) | ≤ 0.25 | ≤ 0.25 | 4 (≈ 10.4 µM) | 4 (≈ 10.4 µM) | 0.38 (≈ 0.991 µM) | 0.047 (≈ 0.123 µM) | 8 (≈ 20.9 µM)
O=C(O)c1cn(C2CC2)c2cc(N3CCNCC3)c(F)cc2c1=O [CIPROFLOXACIN] | – | – | – | – | – | – | 0.75 (≈ 2.26 µM) | – | – | ≥ 32
